# Shown are actives, neighbours in structure and some others; about 1.7% of the full set was active somewhere.
# EP2 mod = modulates human prostaglandin E2 receptor EP2 signaling; EP2-expressing cells, cAMP HTRF FRET, PGE2 co-stimulation; induction, % at 25 µM; hit rate 0.83% among 260,000;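 active = compounds whose cAMP rise, as percent of the full-agonist control response, exceeds 60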;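 note: rat C6 glioma line stably carrying human EP2 under a CMV promoter; the protocol text gives 20 µM as final concentration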
# Target sequence (P43116 whole entry, looked up): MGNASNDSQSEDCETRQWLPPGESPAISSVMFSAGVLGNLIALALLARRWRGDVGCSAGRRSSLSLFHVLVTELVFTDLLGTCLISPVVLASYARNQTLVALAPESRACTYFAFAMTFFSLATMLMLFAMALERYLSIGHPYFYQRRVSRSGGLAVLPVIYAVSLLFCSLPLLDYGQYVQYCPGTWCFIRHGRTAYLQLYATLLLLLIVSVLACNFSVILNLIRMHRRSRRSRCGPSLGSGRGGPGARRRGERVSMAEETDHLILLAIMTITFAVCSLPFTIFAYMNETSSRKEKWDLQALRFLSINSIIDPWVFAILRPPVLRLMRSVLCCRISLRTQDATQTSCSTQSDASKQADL
# Dynein cargo inh = blocks dynein driven cargo transport along microtubules | 3617.4 mouse cells, GR-EGFP nuclear translocation imaging; test concentration mostly 20 µM; stimulated with dexamethasone, 1 µM; active compounds read low | AID 1381 | hit rate 0.47% among 220,000 | z-score, hits read low;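 active = plate z-score of nuclear minus cytoplasmic receptor signal below a set negative limit, without overly bright fluorescence or cell loss, cut at about -3.5 in these data, passing the limit was not always enough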;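 note: z-score of nuclear minus cytoplasmic ring GR-EGFP intensity difference per well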
#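 Buffer or medium: tet-free, stripped-serum medium; reagent: dexamethasone at 1.0 µM final, 30 min; incubation: 48 h induction, 1 h compound, 30 min dex at 37 °C; measured by: formaldehyde fixation, Hoechst nuclear stain, 10x automated fluorescence imaging; read-out: nuclear-to-cytoplasmic GR-EGFP distribution per well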
# EP2 antag = blocks the human prostaglandin E2 receptor EP2 | C6 glioma cells expressing human EP2, cAMP TR-FRET; cells stimulated with saturating PGE2 | AID 1422 | inhibition, % at 25 µM | hit rate 0.52% among 260,000 | P43116;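 active = percent inhibition above 40 after rounding to a whole number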;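 note: rat C6 glioma host cells with rolipram phosphodiesterase inhibitor present; the protocol text gives 20 µM as final concentration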
# Hsp70 act = switches on Hsp70 transcription; activation, % at 10 µM; hit rate 0.04% among 200,000; HeLa Hsp70 promoter luciferase reporter, luminescence; scaled: vehicle 0, proteasome-inhibitor control 100%; AID 1203;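 active = activation above the mean across all tested compounds plus 3 SD, cutoff set per campaign, cut at about 5.5% in these data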
# Hits are given with their value; - = inactive; . = not tested or not shown; ! = not active in a repeat.
SMILES,EP2 mod,Dynein cargo inh,EP2 antag,Hsp70 act
CC(C)Nc1ccc(Nc2ccnc3cc4ccccc4cc23)cc1,-,-,-,.
CCOC(=O)c1c(-c2ccccc2)oc2ccc(OCC)cc12,-,-,-,-
CCN(CC)CCCNC(=O)c1ccc2c(SCC(=O)O)c3c(nc2c1)CCC3,-,-,-,-
CC1(C)CC2(CCCN(C(=S)Nc3ccccc3)C2)CCO1 (configuration not stated),-,-,-,.
CN(CC(=O)Nc1ccccc1Sc1ccccc1)C1CCCCC1,64,-,-,-
COc1ccc(C2=CC3=C(Br)C(=O)C(C)(O)C(=O)C3=CO2)cc1 (configuration not stated),-,-,133.8,.
Cc1ncccc1-c1cc2cccnc2n1CCCNC(=O)Cc1ccc(F)cc1,-,.,-,.
COCCn1c(-c2ccc(OC)cc2)nc2ccccc21,-,-,-,-
CC(C)CO/C(=N/S(=O)(=O)c1ccccc1)c1ccccc1,64.7,-,-,-
COc1ccc(C(=O)c2no[n+]([O-])c2C(=O)c2ccc(OC)cc2)cc1,-,-,64.7,-
CC(=O)c1ccc(NC(=O)Nc2ccc3c(c2)N(C)C(=O)CS3)cc1,-,-,79,-
COc1cc(C(=O)Nc2nc(-c3cccs3)cs2)cc(OC)c1OC,-,-,87.5,-
COc1cc2c(cc1OC)C(C)=NC1(CCCCC1)C2,-,-,-,.
Cn1cc(/C(Cc2ccccc2)=N\O)c2ccccc21,64,-,-,-
Cc1ccc(N(CCc2ccccn2)N=O)cc1,-,.,-,.
Cc1nnc2n(Cc3ccccc3)c(=O)c3c4c(sc3n12)COC(C(C)C)C4 (configuration not stated),64,-,-,-
Cc1cccc(N2C(=O)CC(Sc3ncn[nH]3)C2=O)c1 (configuration not stated),-,-,-,-
CCOc1cccc(C(=O)Nc2sc(C(=O)OC)c(C)c2C#N)c1,-,.,-,.
O[C@@H](c1cc(C(F)(F)F)nc2c(Cl)cc(Cl)cc12)[C@@H]1CCCCN1,-,.,58,.
CCc1cc2cc3c(cc2nc1SCC(=O)Nc1nc2c(s1)CCCC2)OCO3,77,.,-,.
NC[C@H](O)c1ccc(O)c(O)c1,72,.,-,.
CSc1nc(Cc2ccc(Cl)cc2)nc2ccccc12,-,-,-,-
COC(=O)CSc1nc2c(c(=O)[nH]c(=O)n2C)n1Cc1ccccc1,-,.,-,.
CCOC(=O)C1=C(C)N(C)C(C)=C(C(=O)OCC)C1c1ccncc1,-,-,-,-
CCCOC(=O)C(C)n1c(-c2ccccc2)nc2ccccc2c1=O (configuration not stated),61.5,-,-,-
SMILES,EP2 mod,Dynein cargo inh,EP2 antag,Hsp70 act
CCOC(=O)N1CC=C2C(C#N)=C(N)C(C#N)(C#N)C(CCc3ccccc3)C2C1 (configuration not stated),-,.,-,.
N#Cc1cn(Cc2ccc(Cl)cc2)c2ccccc12,67.3,.,-,.
CNC(=O)C1CC(=O)N(CCc2ccc(OC)c(OC)c2)C(=Nc2ccc(F)cc2)S1 (configuration not stated),-,-,-,-
CCOc1ccc(NC(=O)Nc2ccc3c(c2)N(C)C(=O)CS3)cc1,-,-,-,-
N#Cc1sc2nc(-c3ccccc3)cc(-c3ccco3)c2c1N,-,-,-,-
CC(C)=CCc1c2c(c3occ(-c4ccc(O)c(O)c4)c(=O)c3c1O)C=CC(C)(C)O2,-,.,41!,.
Cc1cccc2c1Sc1ccccc1CC2=O,64,-,-,-
CCOC(=O)c1cccc(NC(=O)CSc2nnc3c(C)cc4cc5c(cc4n23)OCO5)c1,-,.,48.1,.
COc1ccccc1NC(=O)C1=C(C)NC2=C(C(=O)CCC2)C1c1cccc(C)c1 (configuration not stated),-,.,-,.
Cc1cc(C)c2nc(C(F)(F)F)nc(N3CC(C)OC(C)C3)c2c1 (configuration not stated),61,-,.,-
CO/N=C/c1ccc(Oc2ccc([N+](=O)[O-])cc2[N+](=O)[O-])c(OC)c1,-,-,-,-
c1ccc(CCNc2ccnc3cc4ccccc4cc23)cc1,-,-,57.5,-
C=CCNC(=S)NNC(=O)C(CCCC)CC(O)COCC(C)C (configuration not stated),-,-,120,.
N#[N+]c1ccc(Nc2ccccc2)cc1,-,.,43,.
CCC(c1nnnn1C(C)(C)C)N(Cc1ccccc1)Cc1cc2cc(OC)ccc2[nH]c1=O (configuration not stated),68,.,-,.
COC(=O)c1ccccc1NC(=O)c1sc2nc(C)cc(C)c2c1N,-,.,-,.
Cc1cc(C)c(C(=O)/C=C/c2ccc(C(C)C)cc2)c(=O)[nH]1,-,-,83,-
Cc1cccc(-c2n[nH]c(=S)o2)c1,-,.,41,.
C[C@H]1[C@H]2CCC3C4CC=C5C[C@@H](N(C)C)CC[C@]5(C)C4CC[C@@]32CN1C (some centres not stated),-,.,-,.
CC(=O)N1c2ccccc2C2(O)N=C(C)SC12 (configuration not stated),-,-,42,-
O=C(c1cccs1)c1no[n+]([O-])c1C(=O)c1cccs1,-,-,129.6,-
Nc1c(C(=O)OCC2CCCO2)c2nc3ccccc3nc2n1-c1ccc2c(c1)OCCO2 (configuration not stated),-,-,80,-
O=c1c2ccccc2c2ccccc2c(=O)n1-c1cc2c3ccccc3ccc2c2ccccc12,-,.,48.7,.
COc1ccc(OCC2COS(=O)O2)cc1 (configuration not stated),-,.,-,.
O=C1c2ccccc2C(=O)c2c(Nc3cc4c5c(ccc6c7ccc8c9c(cc(Nc%10cccc%11c%10C(=O)c%10ccccc%10C%11=O)c(c3c56)c97)-c3ccccc3C8=O)C(=O)c3ccccc3-4)cccc21,-,.,44,.
SMILES,EP2 mod,Dynein cargo inh,EP2 antag,Hsp70 act
COc1ccccc1C(c1nnnn1C(C)(C)C)N1CCCc2ccccc21 (configuration not stated),67.5!,-,-,-
S=c1[nH]nc(-c2cccc(Br)c2)o1,-,-,53,-
O=C(O)c1cn(-c2ccc(F)c(F)c2)c2c(F)c(F)c(F)c(F)c2c1=O,-,-6.36,-,-
CN(C)CCCN(C(=O)CCc1ccccc1)c1nc2c(F)cccc2s1,-,-,-,-
CN(C)CCCN(C(=O)COc1ccccc1)c1nc2ccc(F)cc2s1,-,-,-,-
O=C(Nc1ccc2cn[nH]c2c1)c1c(Cl)cccc1Cl,-,-,-,-
Cc1ccc(S(=O)(=O)ON2C(=O)c3ccccc3C2=O)c(C)c1,-,-4.8,-,-
